Experimental data from different studies.
Lines come from different studies, so protocols differ.
MMP7: Matrilysin (MMP7, Homo sapiens, UniProt P09237)

Compound	target	effect on	action	method	tested at	endpoint	result
COc1ncccc1-c1cnn2ccc(N3CCN(C(=O)OC(C)C)CC3)nc12	Phosphatidylinositol 4-phosphate 5-kinase type-1 gamma (PIP5K1C, Homo sapiens, UniProt O60331)	binding		competition with immobilised ligand	1 µM	remaining binding	53%
N=C(N)c1ccc2cc(OC(=O)c3ccc(N=C(N)N)cc3)ccc2c1	MMP7	enzyme activity	inhibitor		10 µM	inhibition	5%
C#Cc1n[nH]c2c(-c3cn([C@@H](C)c4ccccn4)c(=O)[nH]c3=O)cc(F)cc12	Tyrosine-protein kinase receptor UFO (AXL, Homo sapiens, UniProt P30530)	enzyme activity	inhibitor		0.1 µM	inhibition	13.4%
Cc1cc(=O)oc2cc(NC(=O)[C@H](CCCNC(=N)N)NC(=O)[C@H](CCCNC(=N)N)NC(=O)[C@@H](NC(=O)[C@H](CCCNC(=N)N)NC(=O)OC(C)(C)C)C(C)C)ccc12	Furin (FURIN, Homo sapiens, UniProt P09958)	enzyme activity	substrate	fluorescence		Km	44.6 µM
Cc1nn(C)cc1-c1nc2c(N3CCN(Cc4ccc(Cl)cc4)CC3)c(Cl)cnc2[nH]1	Serine/threonine-protein kinase 32A (STK32A, Homo sapiens, UniProt Q8WU08)	binding		competition with immobilised ligand	1 µM	remaining binding	100%
Nc1ncc(-c2nc(N3CCOCC3)nc(N3CCOCC3)n2)c(C(F)F)n1	Serine/threonine-protein kinase 17B (STK17B, Homo sapiens, UniProt O94768)	binding		competition with immobilised ligand	10 µM	remaining binding	85%
CCOC(=O)c1ccc(OC(=O)CCCCCNC(=N)N)cc1	MMP7	enzyme activity	inhibitor		10 µM	inhibition	3%
O=c1ccc2ccc3occc3c2o1	Aldehyde dehydrogenase 1A1 (ALDH1A1, Homo sapiens, UniProt P00352)	enzyme activity	inhibitor	absorbance	10 µM	activity vs control	61%
